Data reported in ChEMBL document CHEMBL1129287, “Substituted xanthines, pteridinediones, and related compounds as potential antiinflammatory agents. Synthesis and biological evaluation of inhibitors of tumor necrosis factor alpha” (J Med Chem, 1996).

Test system: Mus musculus
Assay: Percent protection against TNF-alpha induced leukopenia in mice at a dose of 50 mg/Kg
Type: functional
Summary of the method: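 Mice given compound intraperitoneally in 250 uL saline, then 60 min later […] LPS in saline, ip. Blood was taken 2 h after LPS by retro-orbital puncture into heparinized tubes. Nucleated cells were counted, with neutrophil content as the leukopenia read-out.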

With `CCCn1c(=O)n(CCCC(=O)OCC)c(=O)c2nccnc21` the Protection was 60%.
